Assay results taken from ChEMBL document CHEMBL1153559, “Role of a sodium-dependent symporter homologue in the thermosensitivity of beta-lactam antibiotic resistance and cell wall composition in Staphylococcus aureus” (2008).
≈ marks a conversion by molar mass, not a printed value. Bridge positions count the residues as written; N and C are the ends. Square brackets hold non-standard residues; d marks the D form. Peptide text beside a SMILES is read from it. * marks the point of attachment. Ileψ(thiazoline)Cys = CC[C@H](C)[C@H](N)C1=N[C@H](C(=O)*)CS1; dOrn = NCCC[C@@H](N)C(=O)O

Key:
Type in all cases: functional
Staphylococcus aureus [1] = assay: Antimicrobial activity against methicillin-resistant Staphylococcus aureus COL at 42 degC by population analysis method
In short: (§1)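 Population analysis: S. aureus cultures were grown overnight in TSB, then plated at different cell concentrations on agar containing twofold serial methicillin concentrations. Colonies were counted after 48 h of incubation at 37 or 42°C, giving a methicillin resistance profile.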

Staphylococcus aureus [2] = assay: Antimicrobial activity against methicillin-resistant Staphylococcus aureus COL at 37 degC by population analysis method; in short: as §1
Staphylococcus aureus [3] = assay: Antimicrobial activity against methicillin-resistant Staphylococcus aureus COL transposon mutant C245 harboring Tn551 gene at 42 degC by population analysis method; in short: as §1
Staphylococcus aureus [4] = assay: Antimicrobial activity against SCCmec type 1 methicillin-resistant Staphylococcus aureus COL D19455 expressing symporter gene smr1 at 37 degC incubated for 24 hrs by E-test; conditions: COL D19455, 24 h
Staphylococcus aureus [5] = assay: Antimicrobial activity against SCCmec type 4 methicillin-resistant Staphylococcus aureus COL MW2-T expressing symporter gene smr1 at 37 degC incubated for 24 hrs by E-test
Staphylococcus aureus [6] = assay: Antimicrobial activity against SCCmec type 1 methicillin-resistant Staphylococcus aureus COL RUSA11-T3 expressing symporter gene smr1 at 42 degC incubated for 24 hrs by E-test; conditions: COL RUSA11-T3, 24 h
Staphylococcus aureus [7] = assay: Antimicrobial activity against SCCmec type 1 methicillin-resistant Staphylococcus aureus COL 404-T3 expressing symporter gene smr1 at 37 degC incubated for 24 hrs by E-test; conditions: COL 404-T3, 24 h
Staphylococcus aureus [8] = assay: Antimicrobial activity against SCCmec type 1 methicillin-resistant Staphylococcus aureus COL E2125-T2 expressing symporter gene smr1 at 37 degC incubated for 24 hrs by E-test; conditions: COL E2125-T2, 24 h
Staphylococcus aureus [9] = assay: Antimicrobial activity against SCCmec type 1 methicillin-resistant Staphylococcus aureus COL 319-T1 expressing symporter gene smr1 at 37 degC incubated for 24 hrs by E-test; conditions: COL 319-T1, 24 h
Staphylococcus aureus [10] = assay: Antimicrobial activity against SCCmec type 1 methicillin-resistant Staphylococcus aureus COL 404-T3 expressing symporter gene smr1 at 42 degC incubated for 24 hrs by E-test; conditions: COL 404-T3, 24 h
Staphylococcus aureus [11] = assay: Antimicrobial activity against SCCmec type 1 methicillin-resistant Staphylococcus aureus COL E2125 expressing symporter gene smr1 at 37 degC incubated for 24 hrs by E-test; conditions: COL E2125, 24 h
Staphylococcus aureus [12] = assay: Antimicrobial activity against SCCmec type 1 methicillin-resistant Staphylococcus aureus COL E3005 expressing symporter gene smr1 at 42 degC incubated for 24 hrs by E-test; conditions: COL E3005, 24 h
Staphylococcus aureus [13] = assay: Antimicrobial activity against SCCmec type 1 methicillin-resistant Staphylococcus aureus COL RUSA11-T3 expressing symporter gene smr1 at 37 degC incubated for 24 hrs by E-test; conditions: COL RUSA11-T3, 24 h
Staphylococcus aureus [14] = assay: Antimicrobial activity against SCCmec type 1 methicillin-resistant Staphylococcus aureus COL E3005-T4 expressing symporter gene smr1 at 37 degC incubated for 24 hrs by E-test; conditions: COL E3005-T4, 24 h
Staphylococcus aureus [15] = assay: Antimicrobial activity against SCCmec type 1 methicillin-resistant Staphylococcus aureus COL D19455-T2 expressing symporter gene smr1 at 37 degC incubated for 24 hrs by E-test; conditions: COL D19455-T2, 24 h
Staphylococcus aureus [16] = assay: Antimicrobial activity against SCCmec type 1 methicillin-resistant Staphylococcus aureus COL C245Td expressing symporter gene smr1 at 37 degC incubated for 24 hrs by E-test
Staphylococcus aureus [17] = assay: Antimicrobial activity against SCCmec type 3 methicillin-resistant Staphylococcus aureus COL 301 expressing symporter gene smr1 at 42 degC incubated for 24 hrs by E-test; conditions: COL 301, 24 h
Staphylococcus aureus [18] = assay: Antimicrobial activity against SCCmec type 1 methicillin-resistant Staphylococcus aureus COL RUSA11 expressing symporter gene smr1 at 42 degC incubated for 24 hrs by E-test; conditions: COL RUSA11, 24 h
Staphylococcus aureus [19] = assay: Antimicrobial activity against SCCmec type 1 methicillin-resistant Staphylococcus aureus COL E2125 expressing symporter gene smr1 at 42 degC incubated for 24 hrs by E-test; conditions: COL E2125, 24 h
Staphylococcus aureus [20] = assay: Antimicrobial activity against SCCmec type 3 methicillin-resistant Staphylococcus aureus COL 301 expressing symporter gene smr1 at 37 degC incubated for 24 hrs by E-test; conditions: COL 301, 24 h
Staphylococcus aureus [21] = assay: Antimicrobial activity against SCCmec type 1 methicillin-resistant Staphylococcus aureus COL E3005-T4 expressing symporter gene smr1 at 42 degC incubated for 24 hrs by E-test; conditions: COL E3005-T4, 24 h
Staphylococcus aureus [22] = assay: Antimicrobial activity against SCCmec type 3 methicillin-resistant Staphylococcus aureus COL 301-T6 expressing symporter gene smr1 at 37 degC incubated for 24 hrs by E-test; conditions: COL 301-T6, 24 h
Staphylococcus aureus [23] = assay: Antimicrobial activity against SCCmec type 4 methicillin-resistant Staphylococcus aureus COL MW2 expressing symporter gene smr1 at 37 degC incubated for 24 hrs by E-test; conditions: COL MW2, 24 h
Staphylococcus aureus [24] = assay: Antimicrobial activity against SCCmec type 1 methicillin-resistant Staphylococcus aureus COL E2125-T2 expressing symporter gene smr1 at 42 degC incubated for 24 hrs by E-test; conditions: COL E2125-T2, 24 h
Staphylococcus aureus [25] = assay: Antimicrobial activity against SCCmec type 4 methicillin-resistant Staphylococcus aureus COL MW2-T expressing symporter gene smr1 at 42 degC incubated for 24 hrs by E-test
Staphylococcus aureus [26] = assay: Antimicrobial activity against SCCmec type 1 methicillin-resistant Staphylococcus aureus COL D19455 expressing symporter gene smr1 at 42 degC incubated for 24 hrs by E-test; conditions: COL D19455, 24 h
Staphylococcus aureus [27] = assay: Antimicrobial activity against SCCmec type 1 methicillin-resistant Staphylococcus aureus COL 319 expressing symporter gene smr1 at 37 degC incubated for 24 hrs by E-test; conditions: COL 319, 24 h
Staphylococcus aureus [28] = assay: Antimicrobial activity against SCCmec type 1 methicillin-resistant Staphylococcus aureus COL C245Td expressing symporter gene smr1 at 42 degC incubated for 24 hrs by E-test
Staphylococcus aureus [29] = assay: Antimicrobial activity against SCCmec type 4 methicillin-resistant Staphylococcus aureus COL MW2 expressing symporter gene smr1 at 42 degC incubated for 24 hrs by E-test; conditions: COL MW2, 24 h
Staphylococcus aureus [30] = assay: Antimicrobial activity against SCCmec type 1 methicillin-resistant Staphylococcus aureus COL 319-T1 expressing symporter gene smr1 at 42 degC incubated for 24 hrs by E-test; conditions: COL 319-T1, 24 h
Staphylococcus aureus [31] = assay: Antimicrobial activity against SCCmec type 3 methicillin-resistant Staphylococcus aureus COL 301-T6 expressing symporter gene smr1 at 42 degC incubated for 24 hrs by E-test; conditions: COL 301-T6, 24 h
Staphylococcus aureus [32] = assay: Antimicrobial activity against SCCmec type 1 methicillin-resistant Staphylococcus aureus COL 404 expressing symporter gene smr1 at 42 degC incubated for 24 hrs by E-test; conditions: COL 404, 24 h
Staphylococcus aureus [33] = assay: Antimicrobial activity against SCCmec type 1 methicillin-resistant Staphylococcus aureus COL D19455-T2 expressing symporter gene smr1 at 42 degC incubated for 24 hrs by E-test; conditions: COL D19455-T2, 24 h
Staphylococcus aureus [34] = assay: Antimicrobial activity against SCCmec type 1 methicillin-resistant Staphylococcus aureus COL 404 expressing symporter gene smr1 at 37 degC incubated for 24 hrs by E-test; conditions: COL 404, 24 h
Staphylococcus aureus [35] = assay: Antimicrobial activity against SCCmec type 1 methicillin-resistant Staphylococcus aureus COL E3005 expressing symporter gene smr1 at 37 degC incubated for 24 hrs by E-test; conditions: COL E3005, 24 h
Staphylococcus aureus [36] = assay: Antimicrobial activity against SCCmec type 1 methicillin-resistant Staphylococcus aureus COL RUSA11 expressing symporter gene smr1 at 37 degC incubated for 24 hrs by E-test; conditions: COL RUSA11, 24 h
Staphylococcus aureus [37] = assay: Antimicrobial activity against SCCmec type 1 methicillin-resistant Staphylococcus aureus COL 319 expressing symporter gene smr1 at 42 degC incubated for 24 hrs by E-test; conditions: COL 319, 24 h

## CC[C@H](C)[C@H](N)C1=N[C@H](C(=O)N[C@@H](CC(C)C)C(=O)N[C@H](CCC(=O)O)C(=O)N[C@H](C(=O)N[C@H]2CCCCNC(=O)[C@H](CC(N)=O)NC(=O)[C@@H](CC(=O)O)NC(=O)[C@H](Cc3cnc[nH]3)NC(=O)[C@@H](Cc3ccccc3)NC(=O)[C@H]([C@@H](C)CC)NC(=O)[C@@H](CCCN)NC2=O)[C@@H](C)CC)CS1 [BACITRACIN] ({Ileψ(thiazoline)Cys}-L[dE]IK[dOrn]I[dF]H[dD]N; lactam 4-C)
Staphylococcus aureus [1]
  MIC: 50 µg/mL (≈ 35.1 µM)
Staphylococcus aureus [2]
  MIC: 50 µg/mL (≈ 35.1 µM)

## N[C@@H]1CONC1=O [CYCLOSERINE]
Staphylococcus aureus [1]
  MIC: 50 µg/mL (≈ 490 µM)
Staphylococcus aureus [2]
  MIC: 50 µg/mL (≈ 490 µM)

## C[C@@H]1O[C@@H]1P(=O)(O)O [FOSFOMYCIN]
Staphylococcus aureus [1]
  MIC: 25 µg/mL (≈ 181 µM)
Staphylococcus aureus [2]
  MIC: 50 µg/mL (≈ 362 µM)

## COc1cccc(OC)c1C(=O)N[C@@H]1C(=O)N2[C@@H]1SC(C)(C)[C@@H]2C(=O)O [METHICILLIN]
Staphylococcus aureus [3]
  MIC: 400 µg/mL (≈ 1050 µM)

## Cc1onc(-c2ccccc2)c1C(=O)N[C@@H]1C(=O)N2[C@@H]1SC(C)(C)[C@@H]2C(=O)O [OXACILLIN]
Staphylococcus aureus [4]
  MIC: 1 µg/mL (≈ 2.49 µM)
Staphylococcus aureus [5]
  MIC: 8 µg/mL (≈ 19.9 µM)
Staphylococcus aureus [6]
  MIC: 0.25 µg/mL (≈ 0.623 µM)
Staphylococcus aureus [7]
  MIC: > 256 µg/mL
Staphylococcus aureus [8]
  MIC: 128 µg/mL (≈ 319 µM)
Staphylococcus aureus [9]
  MIC: > 256 µg/mL
Staphylococcus aureus [10]
  MIC: > 256 µg/mL
Staphylococcus aureus [11]
  MIC: 1 µg/mL (≈ 2.49 µM)
Staphylococcus aureus [12]
  MIC: 0.5 µg/mL (≈ 1.25 µM)
Staphylococcus aureus [13]
  MIC: 4 µg/mL (≈ 9.96 µM)
Staphylococcus aureus [14]
  MIC: 12 µg/mL (≈ 29.9 µM)
Staphylococcus aureus [15]
  MIC: 64 µg/mL (≈ 159 µM)
Staphylococcus aureus [16]
  MIC: > 256 µg/mL
Staphylococcus aureus [17]
  MIC: 1 µg/mL (≈ 2.49 µM)
Staphylococcus aureus [18]
  MIC: 0.19 µg/mL (≈ 0.473 µM)
Staphylococcus aureus [19]
  MIC: 0.25 µg/mL (≈ 0.623 µM)
Staphylococcus aureus [20]
  MIC: > 256 µg/mL
Staphylococcus aureus [21]
  MIC: 0.38 µg/mL (≈ 0.947 µM)
Staphylococcus aureus [22]
  MIC: > 256 µg/mL
Staphylococcus aureus [23]
  MIC: 0.75 µg/mL (≈ 1.87 µM)
Staphylococcus aureus [24]
  MIC: 0.5 µg/mL (≈ 1.25 µM)
Staphylococcus aureus [25]
  MIC: 0.75 µg/mL (≈ 1.87 µM)
Staphylococcus aureus [26]
  MIC: 0.25 µg/mL (≈ 0.623 µM)
Staphylococcus aureus [27]
  MIC: > 256 µg/mL
Staphylococcus aureus [28]
  MIC: > 256 µg/mL
Staphylococcus aureus [29]
  MIC: 0.75 µg/mL (≈ 1.87 µM)
Staphylococcus aureus [30]
  MIC: > 256 µg/mL
Staphylococcus aureus [31]
  MIC: 16 µg/mL (≈ 39.9 µM)
Staphylococcus aureus [32]
  MIC: 1 µg/mL (≈ 2.49 µM)
Staphylococcus aureus [33]
  MIC: 0.25 µg/mL (≈ 0.623 µM)
Staphylococcus aureus [34]
  MIC: > 256 µg/mL
Staphylococcus aureus [35]
  MIC: 1.5 µg/mL (≈ 3.74 µM)
Staphylococcus aureus [36]
  MIC: 0.5 µg/mL (≈ 1.25 µM)
Staphylococcus aureus [37]
  MIC: 0.75 µg/mL (≈ 1.87 µM)

## CN(C)[C@@H]1C(O)=C(C(N)=O)C(=O)[C@@]2(O)C(O)=C3C(=O)c4c(O)cccc4[C@@](C)(O)[C@H]3C[C@@H]12 [TETRACYCLINE]
Staphylococcus aureus [1]
  MIC: 100 µg/mL (≈ 225 µM)
Staphylococcus aureus [2]
  MIC: 100 µg/mL (≈ 225 µM)

## CN[C@H](CC(C)C)C(=O)N[C@H]1C(=O)N[C@@H](CC(N)=O)C(=O)N[C@H]2C(=O)N[C@H]3C(=O)N[C@H](C(=O)N[C@H](C(=O)O)c4cc(O)cc(O)c4-c4cc3ccc4O)[C@H](O)c3ccc(c(Cl)c3)Oc3cc2cc(c3O[C@@H]2O[C@H](CO)[C@@H](O)[C@H](O)[C@H]2O[C@H]2C[C@](C)(N)[C@H](O)[C@H](C)O2)Oc2ccc(cc2Cl)[C@H]1O [VANCOMYCIN]
Staphylococcus aureus [1]
  MIC: 3 µg/mL (≈ 2.07 µM)
Staphylococcus aureus [2]
  MIC: 1.5 µg/mL (≈ 1.04 µM)
